Experimental data of several laboratories.
Lines come from different studies, so protocols differ.
PPARA: Peroxisome proliferator-activated receptor alpha (PPARA, Homo sapiens, UniProt Q07869)
ADRA1B: Alpha-1B adrenergic receptor (ADRA1B, Homo sapiens, UniProt P35368)
Tumor necrosis factor receptor superfamily member 9: Tumor necrosis factor receptor superfamily member 9 (Homo sapiens, UniProt Q07011)
CYP2D6: Cytochrome P450 2D6 (CYP2D6, Homo sapiens, UniProt P10635)
gag-pol integrase: Gag-Pol polyprotein, integrase (gag-pol, Human immunodeficiency virus 1, UniProt P12497)

O=C(O)C(F)(F)C(F)(F)C(F)(F)C(F)(F)C(F)(F)C(F)(F)C(F)(F)F
EC50 (PPARA; reporter gene, agonist, luciferase): 9500 nM

CC(=O)N[C@@H](CC(C)C)C(=O)N[C@@H](CC(C)C)C(=O)N[C@@H](CC(C)C)C(=O)N[C@@H](CCCN=C(N)N)C(=O)N[C@H](C(=O)N[C@@H](CCCCN)C(=O)N[C@@H](CCCN=C(N)N)C(N)=O)C(C)C
Ki (Neuroendocrine convertase 2 (Homo sapiens, UniProt P16519); enzyme activity, inhibitor): 500 nM

CC[C@H](C)[C@H](NC(=O)[C@H](CCCNC(=N)N)NC(=O)[C@H](CC(C)C)NC(=O)[C@@H](N)Cc1ccccc1)C(=O)N[C@@H](CCCNC(=N)N)C(=O)N1CCC[C@H]1C(=O)N[C@@H](CCCCN)C(=O)O
Ki (ADRA1B; cell-free assay, radioligand): 6900 nM

CCCC[C@@H]1NC(=O)[C@H](Cc2ccc(O)cc2)NC(=O)[C@@H]2CCCN2C(=O)[C@H](CC(=O)O)NC(=O)[C@H](C)NC(=O)[C@H](Cc2ccccc2)NC(=O)[C@@H]2CSCCC(=O)N3CN(CN(C3)C(=O)CCSC[C@H](NC(C)=O)C(=O)N[C@@H](CC(C)(C)C)C(=O)N3CCC[C@H]3C(=O)N[C@@H](CCC(=O)O)C(=O)N[C@H](CCCCNC(=O)CCc3cn(CCOCCOCCOCCOCCOCCC(=O)N[C@H]4CSCCC(=O)N5CN6CN(C5)C(=O)CCSC[C@H](NC(=O)[C@@H](CC(=O)O)NC(=O)[C@H](Cc5cccc7ccccc57)NC(=O)[C@@H]5CCCN5C4=O)C(=O)N[C@@H](CCSC)C(=O)N[C@@H](CCCCNC(=N)N)C(=O)N[C@@H](CC(=O)O)C(=O)N[C@@H](Cc4c[nH]c5ccccc45)C(=O)N[C@@H](CO)C(=O)N[C@@H]([C@@H](C)O)C(=O)N4CCC[C@H]4C(=O)N4C[C@H](O)C[C@H]4C(=O)N[C@@H](Cc4c[nH]c5ccccc45)C(=O)N[C@H](C(N)=O)CSCCC6=O)nn3)C(=O)N3CCC[C@H]3C(=O)N[C@@H](Cc3ccc(O)cc3)C(=O)N2)C(=O)CCSC[C@@H](C(N)=O)NC1=O
Kd (Tumor necrosis factor receptor superfamily member 9; binding, SPR): 4.47 nM

O=C(O)C(F)(F)C(F)(F)C(F)(F)C(F)(F)C(F)(F)C(F)(F)F
EC50 (PPARA; reporter gene, agonist, luciferase): 45000 nM

CCCC[C@@H]1NC(=O)[C@H](Cc2ccc(O)cc2)NC(=O)[C@@H]2CCCN2C(=O)[C@H](CC(=O)O)NC(=O)[C@H](C)NC(=O)[C@H](Cc2ccccc2)NC(=O)[C@@H]2CSCCC(=O)N3CN(CN(C3)C(=O)CCSC[C@@H](C(=O)N[C@@H](C)C(N)=O)NC1=O)C(=O)CCSC[C@H](NC(C)=O)C(=O)N[C@@H](CC(C)(C)C)C(=O)N1CCC[C@H]1C(=O)N[C@@H](CCC(=O)O)C(=O)N[C@H](CCCCNC(=O)CCc1cn(CCOCCOCCOCCOCCOCCC(=O)NCCCC[C@H]3NC(=O)[C@H](Cc4cccc5ccccc45)NC(=O)[C@@H]4CCCN4C(=O)[C@@H](NC(C)=O)CSCCC(=O)N4CN5CN(C4)C(=O)CCSC[C@H](NC3=O)C(=O)N[C@@H](CCSC)C(=O)N[C@@H](CCCCNC(=N)N)C(=O)N[C@@H](CCC(=O)O)C(=O)N[C@@H](Cc3c[nH]c4ccccc34)C(=O)N[C@@H](CO)C(=O)N[C@@H]([C@@H](C)O)C(=O)N3CCC[C@H]3C(=O)N3C[C@H](O)C[C@H]3C(=O)N[C@@H](Cc3c[nH]c4ccccc34)C(=O)N[C@H](C(N)=O)CSCCC5=O)nn1)C(=O)N1CCC[C@H]1C(=O)N[C@@H](Cc1ccc(O)cc1)C(=O)N2
Kd (Tumor necrosis factor receptor superfamily member 9; binding, SPR): 7.2 nM

Cc1c(Cc2ccc(C(F)(F)F)nc2)c[nH]c1C(=O)NC(C)c1cn[nH]c1 (stereo not drawn)
IC50 (CYP2D6; enzyme activity, inhibitor; human, liver microsomes): 750 nM

O=C(O)[C@H](Cc1ccc2ccccc2c1)NC(=O)C1(c2ccc(F)cc2)CCN(CCC(F)(F)F)CC1
IC50 (gag-pol integrase; enzyme activity, inhibitor, TR-FRET): 206000 nM

[Cd+2]
Ki (Protein phosphatase 1A (PPM1A, Homo sapiens, UniProt P35813, D38V); enzyme activity, inhibitor, absorbance; pH 8): 470 nM

CC(C)C[C@H](NC(=O)[C@H](Cc1ccccc1)NC(=O)[C@H](Cc1ccc(O)cc1)NC(=O)CNC(=O)[C@H](CCCCN)NC(=O)[C@H](CO)NC(=O)[C@H](CCC(N)=O)NC(=O)CNC(=O)[C@@H](NC(=O)[C@H](CO)NC(=O)[C@@H]1CCCN1C(=O)[C@H](CO)NC(=O)[C@H](CCC(N)=O)NC(=O)[C@H](Cc1ccc(O)cc1)NC(=O)[C@H](CCC(=O)O)NC(=O)[C@H](C)NC(=O)[C@H](CCCCN)NC(=O)[C@@H](N)Cc1ccccc1)C(C)C)C(=O)N[C@@H](Cc1ccccc1)C(=O)N[C@@H](CCCNC(=N)N)C(=O)N1CCC[C@H]1C(=O)N[C@@H](CCCNC(=N)N)C(=O)N[C@@H](CC(N)=O)C(N)=O
IC50 (Neuromedin-U receptor 2 (NMUR2, Homo sapiens, UniProt Q9GZQ4); ligand displacement, radioligand; cell membranes): 0.04 nM

CCCC[C@@H]1NC(=O)[C@H](Cc2ccc(O)cc2)NC(=O)[C@@H]2CCCN2C(=O)[C@H](CC(N)=O)NC(=O)[C@H](C)NC(=O)[C@H](Cc2ccccc2)NC(=O)[C@@H]2CSCCC(=O)N3CN(CN(C3)C(=O)CCSC[C@H](NC(C)=O)C(=O)N[C@@H](CC(C)(C)C)C(=O)N3CCC[C@H]3C(=O)N[C@@H](CCC(=O)O)C(=O)N[C@H](CCCCNC(=O)CCc3cn(CCOCCOCCOCCOCCOCCC(=O)N[C@H]4CSCCC(=O)N5CN6CN(C5)C(=O)CCSC[C@H](NC(=O)[C@@H](CC(=O)O)NC(=O)[C@H](Cc5cccc7ccccc57)NC(=O)[C@@H]5CCCN5C4=O)C(=O)N[C@@H](CCSC)C(=O)N[C@@H](CCCCNC(=N)N)C(=O)N[C@@H](CC(=O)O)C(=O)N[C@@H](Cc4c[nH]c5ccccc45)C(=O)N[C@@H](CO)C(=O)N[C@@H]([C@@H](C)O)C(=O)N4CCC[C@H]4C(=O)N4C[C@H](O)C[C@H]4C(=O)N[C@@H](Cc4c[nH]c5ccccc45)C(=O)N[C@H](C(N)=O)CSCCC6=O)nn3)C(=O)N3CCC[C@H]3C(=O)N[C@@H](Cc3ccc(O)cc3)C(=O)N2)C(=O)CCSC[C@@H](C(N)=O)NC1=O
Kd (Tumor necrosis factor receptor superfamily member 9; binding, SPR): 878 nM

O=S(=O)(O)C(F)(F)C(F)(F)OC(F)(C(F)(F)F)C(F)(F)OC(F)C(F)(F)F (stereo not drawn)
EC50 (PPARA; reporter gene, agonist, luciferase): 24000 nM

O=C(O)[C@H](Cc1ccccc1)NC(=O)C1(c2ccccc2)CCN(Cc2ccccc2)CC1
IC50 (gag-pol integrase; enzyme activity, inhibitor, TR-FRET): 194000 nM

Cc1cc(SCc2sc(-c3ccc(C(F)(F)F)c(F)c3)nc2C)ccc1OCC(=O)O
EC50 (PPARA; reporter gene, agonist, luciferase): 1300 nM

CC(c1ccccc1)n1cc(-c2ncccn2)c(=O)[nH]c1=O (stereo not drawn)
Kd (Hepatocyte growth factor receptor (MET, Homo sapiens, UniProt P08581); binding): 2510 nM

O=C(O)CCC(c1ccccc1)(c1ccccc1)c1ccccc1
IC50 (Kinesin-like protein KIF11 (KIF11, Homo sapiens, UniProt P52732); ATPase activity, inhibitor): > 28000 nM

Clc1ccc(N2CCN(Cc3c[nH]c4ncccc34)CC2)cc1
Ki (D(2) dopamine receptor (Drd2, Rattus norvegicus, UniProt P61169); ligand displacement, radioligand; cell membranes): 656 nM

CCCC[C@@H]1NC(=O)[C@H](Cc2ccc(O)cc2)NC(=O)[C@@H]2CCCN2C(=O)[C@H](CC(=O)O)NC(=O)[C@H](C)NC(=O)[C@H](Cc2ccccc2)NC(=O)[C@@H]2CSCCC(=O)N3CN(CN(C3)C(=O)CCSC[C@H](NC(C)=O)C(=O)N[C@@H](CC(C)(C)C)C(=O)N[C@@H](CCC(=O)O)C(=O)N[C@@H](CCC(=O)O)C(=O)N[C@H](CCCCNC(=O)CCc3cn(CCOCCOCCOCCOCCOCCC(=O)N[C@H]4CSCCC(=O)N5CN6CN(C5)C(=O)CCSC[C@H](NC(=O)[C@@H](CC(=O)O)NC(=O)[C@H](Cc5cccc7ccccc57)NC(=O)[C@@H]5CCCN5C4=O)C(=O)N[C@@H](CCSC)C(=O)N[C@@H](CCCCNC(=N)N)C(=O)N[C@@H](CC(=O)O)C(=O)N[C@@H](Cc4c[nH]c5ccccc45)C(=O)N[C@@H](CO)C(=O)N[C@@H]([C@@H](C)O)C(=O)N4CCC[C@H]4C(=O)N4C[C@H](O)C[C@H]4C(=O)N[C@@H](Cc4c[nH]c5ccccc45)C(=O)N[C@H](C(N)=O)CSCCC6=O)nn3)C(=O)N3CCC[C@H]3C(=O)N[C@@H](Cc3ccc(O)cc3)C(=O)N2)C(=O)CCSC[C@@H](C(N)=O)NC1=O
Kd (Tumor necrosis factor receptor superfamily member 9; binding, SPR): 9.6 nM

COCCCN1CCN(c2ccccc2OC)CC1
Ki (ADRA1B; ligand displacement, radioligand): 240 nM

Cc1c(Cc2ccc(C(F)(F)F)nc2)c[nH]c1C(=O)NC(C)c1cnn(C)c1 (stereo not drawn)
IC50 (CYP2D6; enzyme activity, inhibitor; human, liver microsomes): 12700 nM

O=C(O)[C@H](Cc1ccc2ccccc2c1)NC(=O)C1(c2ccc(-c3ccccc3)cc2)CCN(CCC(F)(F)F)CC1
IC50 (gag-pol integrase; enzyme activity, inhibitor, TR-FRET): 93500 nM
